RGS4 act = RGS4 potentiation or activation. HEK293 M3R/inducible RGS4, carbachol calcium flux Fluo4; active compounds read low. 310,000 tested, 0.92% active. B-score at 10 µM;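 active means B-score of the integrated calcium signal more than 4 SD below the library mean, with starting fluorescence not abnormally high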;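 further: negative B-score means reduced calcium response which marks RGS4 activation or potentiation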
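Test system: HEK293 cells with stable M3R and inducible RGS4; also added: carbachol at ECmax as muscarinic agonist stimulus; schedule: dye loading 30 min 37 °C, buffer rest 30 min RT; technique: kinetic calcium fluorescence imaging with Fluo4-AM dye, 2 µM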
RGS4 inh = human RGS4 inhibition. P49798. AID 463165. HEK293 M3R/RGS4 inducible, Fluo-4 calcium flux; active compounds read high; triggered by carbachol at its EC20. 310,000 tested, 0.45% active. B-score at 10 µM;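 active means B-score, a plate-corrected calcium signal, over three deviations above library mean, with baseline fluorescence within five deviations of library mean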;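 further: RGS4 expression induced by doxycycline in cells with stable M3 receptor; B-score is computed from the integrated fluorescence ratio over baseline after carbachol; higher B-score means a larger calcium signal and so more RGS4 inhibition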
MrgX1 antag = human MrgX1 receptor antagonism, primary screen | B-score at 10 µM | 310,000 tested, 1.3% active | Q96LB2 | MRGX1-HEK293 calcium flux, Fluo-4, BAM8-22 antagonism; active compounds read low | AID 588676;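 active means calcium-response B-score plate-corrected more than 3 library SD below zero, starting fluorescence within 5 deviations, no agonist response on first addition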;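 further: peak minus trough fluorescence over baseline after final BAM8-22 challenge near maximal dose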
Target sequence (Q96LB2 whole entry, looked up): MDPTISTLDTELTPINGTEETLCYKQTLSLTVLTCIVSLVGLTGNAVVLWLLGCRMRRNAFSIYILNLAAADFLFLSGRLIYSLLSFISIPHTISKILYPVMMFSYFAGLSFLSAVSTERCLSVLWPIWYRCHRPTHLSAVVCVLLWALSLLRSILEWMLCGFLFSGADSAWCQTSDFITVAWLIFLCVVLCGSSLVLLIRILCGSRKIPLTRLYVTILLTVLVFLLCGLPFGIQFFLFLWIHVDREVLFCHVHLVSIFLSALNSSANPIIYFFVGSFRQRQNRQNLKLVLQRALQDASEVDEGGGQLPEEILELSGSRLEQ
MrgX1 ag = human MrgX1 receptor agonism, primary screen | Q96LB2 | 310,000 tested, 0.44% active | AID 588627 | B-score at 10 µM | MrgX1-HEK293 cells, Fluo-4 calcium fluorescence, agonist mode; active compounds read high;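 active means calcium response B-score plate-corrected fluorescence ratio at least 3 library SD, with starting fluorescence B-score inside 5 SD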
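Test system: Stable human MrgX1 HEK293 cell line | Schedule: Overnight plating before 1 h dye loading | Read-out basis: Baseline-normalised fluorescence change ratio, B-scored | Detection: Kinetic calcium dye fluorescence, Fluo-4 NW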
MrgX1 PAM = human MrgX1 positive allosteric modulation, primary screen; 310,000 tested, 0.63% active; MrgX1-HEK293, Fluo-4 calcium flux, FDSS; active compounds read high; AID 588675; B-score at 10 µM; Q96LB2;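 active means plate-corrected calcium response at least 3 library SD above typical, normal starting fluorescence, not activating the receptor alone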;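 further: compound read alongside a low EC10 to EC30 dose of BAM8-22 agonist; peak minus trough fluorescence over baseline measured at the second addition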
An asterisk follows results filed as active; i = inactive; nt = no result given; ! = not confirmed by another sample. This is a sample that favours compounds with a hit; in the whole collection about 3.5% have one here.

SMILES | RGS4 act | RGS4 inh | MrgX1 antag | MrgX1 ag | MrgX1 PAM
CC1(C)C[C@H]2C=C(C=O)[C@]3(C=O)C[C@]3(C)[C@H]2C1 | i | i | i | 32* | i
CC(Cc1ccccc1)N1C(=O)c2ccccc2C1=O (stereo not drawn) | i | i | i | i | i
O=C(Nc1ccccc1)OC1CN=C(N[N+](=O)[O-])NC1 (stereo not drawn) | i | i | -5.7* | i | i
CCOc1cc2c(cc1OCC)-n1cccc1C(c1cc(C)c(OC)cc1C)NC2 (stereo not drawn) | i | i | -4.9* | i | i
CN1C(=O)C(=Cc2ccc(N3CCOCC3)o2)C(=O)N(C)C1=O | i | i | i | i | i
CCOc1cc2c(cc1OCC)-n1cccc1C(c1ccc(C)cc1C)NC2 (stereo not drawn) | i | i | i | i | i
CC(C(=O)N1CCC2(CC1)OCCO2)C1Sc2ccccc2NC1=O (stereo not drawn) | i | i | i | i | i
C=C(COC(C)=O)CC1CC(O)[C@]2(C)OC3CC4OC5C[C@]6(C)O[C@]7(C)CCC8OC9C[C@]%10(C)OC%11C(C)=CC(=O)OC%11CC%10OC9C[C@@H](C)C8OC7CC6O[C@]5(C)C/C=C\C4OC3CC2O1 (stereo partly drawn) | i | 18* | nt | nt | nt
CC12CCC3C(CC=C4CC(O)CCC43C)C1C/C(=C\c1cccc(F)c1)C2=O (stereo not drawn) | i | i | i | i | i
C[n+]1c(-c2ccccc2)cc(-c2ccc(Cl)cc2)cc1-c1ccccc1 | i | i | i | i | i
Cc1ccc(-c2cc(-c3ccccc3)cc(-c3ccccc3)[n+]2-c2ccccc2)cc1 | -7.6* | i | i | 31* | i
Cc1cc(C)cc(N2C(=O)NC(=O)/C(=C\c3cccn3-c3ccc(Cl)cc3)C2=O)c1 | i | i | i | i | i
O=C1C(=O)c2cccc3cccc1c23 | i | i | i | 27* | i
CC[N+]12CCC(CC1)C(=C(c1ccccc1)c1ccccc1)C2 | -10* | i | i | i | i
CCN(CCO)c1ccc(N=Cc2c(O)n(C)c(=S)[nH]c2=O)cc1 | i | i | i | 43* | i
CC[n+]1c(/C=C/N(C)c2ccccc2)sc2ccc(Cl)cc21 | -9.5* | i | i | i | i
O=C(O)c1nonc1-c1nonc1C(=O)O | nt | nt | i | i | i
COc1cc(/C=C/c2nc3ccccc3c(=O)n2-c2ccc(O)cc2)ccc1O | -8.2* | i | i | i | i
CN1OC[C@@H]2COc3ccc4ccccc4c3[C@@H]21 | i | i | i | i | i
O=C(O)c1ccc(NC(=O)N2C[C@H]3C[C@@H](C2)c2cccc(=O)n2C3)cc1 | -10* | i | i | i | i
ON1C2CCCCC2N(O)C1c1ccccc1F (stereo not drawn) | i | i | i | i | i
NC(N)=N/N=C/c1cn(-c2ccccc2)nc1-c1cccs1 | i | i | i | 44* | i
CCOC(=O)C1(CCc2ccccc2)CCN(Cc2cccc3c2OCO3)CC1 | -7.5* | i | i | i | i
O=c1[nH]c(=O)n(-c2ccccc2F)c(O)c1/C=C1\C=Nc2ccccc21 | i | 11* | i | 47* | i
